Assay results reported in ChEMBL document CHEMBL1158564, “Synthesis and biological evaluation of 1,4-diazepane derivatives as T-type calcium channel blockers” (Bioorg Med Chem Lett, 2010).
pIC50: −log10 of the molar value.

Experiments:
[1] = target: T1, Voltage-dependent T-type calcium channel subunit alpha-1G (Homo sapiens, UniProt O43497); assay: Inhibition of T-type calcium channel alpha1G expressed in human HEK293 cells assessed as inhibition of KCl-induced increase in calcium level at 10 uM after 60 mins by FDSS6000 assay
T1 sequence (O43497 whole entry): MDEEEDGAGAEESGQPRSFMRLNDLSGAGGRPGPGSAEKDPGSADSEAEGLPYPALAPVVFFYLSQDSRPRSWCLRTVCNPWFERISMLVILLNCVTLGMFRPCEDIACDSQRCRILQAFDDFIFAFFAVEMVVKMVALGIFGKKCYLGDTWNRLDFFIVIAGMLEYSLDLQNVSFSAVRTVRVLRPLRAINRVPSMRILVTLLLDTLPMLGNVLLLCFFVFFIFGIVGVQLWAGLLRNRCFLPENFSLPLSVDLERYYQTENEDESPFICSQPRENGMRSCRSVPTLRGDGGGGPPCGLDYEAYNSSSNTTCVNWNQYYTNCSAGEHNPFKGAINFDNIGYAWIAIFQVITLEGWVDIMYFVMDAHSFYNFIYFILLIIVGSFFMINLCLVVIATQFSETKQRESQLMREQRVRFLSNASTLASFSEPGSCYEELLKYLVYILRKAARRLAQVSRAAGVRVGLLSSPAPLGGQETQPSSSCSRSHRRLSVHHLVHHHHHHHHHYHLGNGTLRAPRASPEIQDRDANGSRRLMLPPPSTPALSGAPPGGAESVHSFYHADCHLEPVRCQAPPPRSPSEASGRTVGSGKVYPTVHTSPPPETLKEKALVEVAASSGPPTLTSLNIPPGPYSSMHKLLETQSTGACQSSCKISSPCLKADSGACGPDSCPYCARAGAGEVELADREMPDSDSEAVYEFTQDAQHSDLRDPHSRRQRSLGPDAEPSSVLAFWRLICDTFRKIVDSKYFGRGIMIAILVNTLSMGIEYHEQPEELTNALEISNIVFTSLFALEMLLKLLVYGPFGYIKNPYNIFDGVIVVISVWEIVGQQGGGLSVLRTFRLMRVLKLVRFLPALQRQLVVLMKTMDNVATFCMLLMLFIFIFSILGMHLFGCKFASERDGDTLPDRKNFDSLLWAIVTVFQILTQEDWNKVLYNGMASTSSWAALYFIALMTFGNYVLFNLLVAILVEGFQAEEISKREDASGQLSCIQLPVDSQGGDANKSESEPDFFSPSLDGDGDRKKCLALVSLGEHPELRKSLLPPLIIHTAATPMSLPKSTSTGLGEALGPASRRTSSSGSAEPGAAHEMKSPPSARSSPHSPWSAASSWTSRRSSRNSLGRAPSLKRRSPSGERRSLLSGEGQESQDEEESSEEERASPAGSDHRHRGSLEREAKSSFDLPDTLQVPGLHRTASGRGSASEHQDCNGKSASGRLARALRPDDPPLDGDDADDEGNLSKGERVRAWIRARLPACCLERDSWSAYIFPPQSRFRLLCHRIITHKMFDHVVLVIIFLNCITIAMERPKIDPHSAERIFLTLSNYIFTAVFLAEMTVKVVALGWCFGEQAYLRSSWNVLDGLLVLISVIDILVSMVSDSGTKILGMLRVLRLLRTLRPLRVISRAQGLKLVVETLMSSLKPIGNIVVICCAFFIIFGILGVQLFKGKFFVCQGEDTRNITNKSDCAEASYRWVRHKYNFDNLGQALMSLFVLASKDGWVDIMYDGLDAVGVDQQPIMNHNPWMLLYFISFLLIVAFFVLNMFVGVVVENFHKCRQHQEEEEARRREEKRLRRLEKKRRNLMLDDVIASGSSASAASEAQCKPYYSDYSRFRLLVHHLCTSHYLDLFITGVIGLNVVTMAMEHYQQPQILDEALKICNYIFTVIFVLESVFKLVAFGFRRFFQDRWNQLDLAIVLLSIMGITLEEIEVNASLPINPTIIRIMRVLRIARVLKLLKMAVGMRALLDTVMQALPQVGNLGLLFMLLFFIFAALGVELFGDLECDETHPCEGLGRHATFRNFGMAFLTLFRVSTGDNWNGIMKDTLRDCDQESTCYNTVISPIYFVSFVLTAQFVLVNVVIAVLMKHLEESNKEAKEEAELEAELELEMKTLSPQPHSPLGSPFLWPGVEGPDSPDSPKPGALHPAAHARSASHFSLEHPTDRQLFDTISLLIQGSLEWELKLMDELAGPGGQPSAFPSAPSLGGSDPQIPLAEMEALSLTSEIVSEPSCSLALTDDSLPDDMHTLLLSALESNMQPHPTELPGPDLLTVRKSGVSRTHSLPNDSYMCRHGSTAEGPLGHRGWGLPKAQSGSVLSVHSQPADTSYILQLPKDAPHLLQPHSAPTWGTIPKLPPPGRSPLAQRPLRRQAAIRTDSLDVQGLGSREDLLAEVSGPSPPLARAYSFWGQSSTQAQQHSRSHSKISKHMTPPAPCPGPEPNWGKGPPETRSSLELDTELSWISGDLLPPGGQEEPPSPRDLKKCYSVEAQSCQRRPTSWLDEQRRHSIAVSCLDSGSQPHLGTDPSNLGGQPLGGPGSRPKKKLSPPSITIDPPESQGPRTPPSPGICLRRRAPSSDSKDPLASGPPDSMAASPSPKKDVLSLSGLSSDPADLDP

[2] = target: T1, Voltage-dependent T-type calcium channel subunit alpha-1G; assay: Inhibition of T-type calcium channel alpha1G expressed in human HEK293 cells assessed as inhibition of peak currents by whole-cell patch-clamp method; format: cell-based
Outline: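 Whole-cell recording of α1G T-type Ca²⁺ currents, evoked every 15 s by a 50 ms depolarizing step from −100 mV to −30 mV. Peak-current inhibition was measured across compound concentrations. IC50 was obtained by fitting raw data to dose–response curves.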

[3] = target: Voltage-gated inwardly rectifying potassium channel KCNH2 (Homo sapiens, UniProt Q12809); assay: Inhibition of human ERG
Chain of Voltage-gated inwardly rectifying potassium channel KCNH2 (Q12809 whole entry): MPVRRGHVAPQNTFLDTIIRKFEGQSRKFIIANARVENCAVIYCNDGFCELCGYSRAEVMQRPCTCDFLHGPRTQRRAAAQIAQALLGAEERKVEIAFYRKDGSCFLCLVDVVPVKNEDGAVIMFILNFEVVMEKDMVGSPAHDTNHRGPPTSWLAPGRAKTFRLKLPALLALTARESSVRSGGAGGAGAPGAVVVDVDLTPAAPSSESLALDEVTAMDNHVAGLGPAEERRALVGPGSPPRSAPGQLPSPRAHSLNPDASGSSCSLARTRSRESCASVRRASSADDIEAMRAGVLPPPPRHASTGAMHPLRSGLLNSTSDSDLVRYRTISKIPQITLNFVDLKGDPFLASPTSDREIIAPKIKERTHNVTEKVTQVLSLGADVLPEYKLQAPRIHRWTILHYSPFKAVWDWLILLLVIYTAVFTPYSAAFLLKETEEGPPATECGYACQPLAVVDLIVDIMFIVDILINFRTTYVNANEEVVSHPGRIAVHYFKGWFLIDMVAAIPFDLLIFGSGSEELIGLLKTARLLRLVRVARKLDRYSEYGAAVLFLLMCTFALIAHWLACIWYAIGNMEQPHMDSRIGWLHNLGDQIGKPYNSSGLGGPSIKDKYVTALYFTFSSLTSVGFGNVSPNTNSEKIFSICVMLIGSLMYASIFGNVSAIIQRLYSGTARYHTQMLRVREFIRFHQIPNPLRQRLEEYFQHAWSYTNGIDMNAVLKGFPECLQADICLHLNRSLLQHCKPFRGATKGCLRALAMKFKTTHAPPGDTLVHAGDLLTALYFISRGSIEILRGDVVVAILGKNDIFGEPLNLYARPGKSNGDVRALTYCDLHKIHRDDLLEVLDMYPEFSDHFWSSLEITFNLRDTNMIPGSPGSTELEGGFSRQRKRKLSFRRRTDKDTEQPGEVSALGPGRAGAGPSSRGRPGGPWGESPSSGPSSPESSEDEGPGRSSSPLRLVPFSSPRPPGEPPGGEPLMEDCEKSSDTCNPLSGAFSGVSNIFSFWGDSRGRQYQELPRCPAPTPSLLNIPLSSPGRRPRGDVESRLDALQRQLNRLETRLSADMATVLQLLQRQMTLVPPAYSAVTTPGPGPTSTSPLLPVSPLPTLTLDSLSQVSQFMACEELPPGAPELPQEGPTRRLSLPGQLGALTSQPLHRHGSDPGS

[4] = target: Voltage-dependent N-type calcium channel subunit alpha-1B (Homo sapiens, UniProt Q00975); assay: Inhibition of N-type calcium channel Alpha-1B
[5] = Half life in iv dosed rat; format: ADME, organism-based; conditions: in vivo
Outline: (§1)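 Rat plasma pharmacokinetics after intravenous (n = 4) or oral (n = 3) dosing. Brain-to-plasma ratio, Cmax, Tmax, half-life, Vdss and oral bioavailability were derived per route. Values are given as mean with standard deviation.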

[6] = Volume of distribution at steady state in iv dosed rat; format: ADME, organism-based; conditions: in vivo, read-out: Vdss
Outline: as §1

[7] = Ratio of drug level in brain to plasma in iv dosed rat; format: ADME, organism-based; conditions: read-out: BPR
Outline: as §1

[8] = Half life in po dosed rat; format: ADME, organism-based; conditions: in vivo
Outline: as §1

[9] = Cmax in po dosed rat; format: ADME, organism-based; design: route oral; conditions: in vivo
Outline: as §1

[10] = Tmax in po dosed rat; format: ADME, organism-based; conditions: in vivo
Outline: as §1

[11] = Ratio of drug level in brain to plasma in po dosed rat; format: ADME, organism-based; conditions: read-out: BPR
Outline: as §1

[12] = Oral bioavailability in rat; format: ADME, organism-based; conditions: in vivo
Outline: as §1

Row | Structure (SMILES) | inhibition [1] | also measured
1 | Cc1ccc(NC(=O)CN2CCCN(Cc3nc4ccccc4[nH]3)CC2)cc1 | 44.8% | 
2 | COc1ccccc1NC(=O)CN1CCCN(Cc2nc3ccccc3[nH]2)CC1 | 59.1% | pIC50 [2]: 4.90
3 | Cc1ccccc1NCC(=O)N1CCCN(Cc2nc3ccccc3[nH]2)CC1 | 7.04% | 
4 | Cc1ccc(NC(=O)CN2CCCN(Cc3nc4ccccc4[nH]3)CC2)c(C)c1 | 47.6% | 
5 | O=C(CN1CCCN(Cc2nc3ccccc3[nH]2)CC1)Nc1ccccc1F | 32.4% | 
6 | O=C(CNc1ccccc1Cl)N1CCCN(Cc2nc3ccccc3[nH]2)CC1 | 32.2% | 
7 | O=C(CN1CCCN(Cc2nc3ccccc3[nH]2)CC1)Nc1ccc(C(F)(F)F)cc1 | 60.7% | pIC50 [2]: 5.91; pIC50 [3]: 5.30; pIC50 [4]: 4.54; half-life [5]: 5.67 h; Vd [6]: 2.33 L/kg; Kp [7]: 0.438; half-life [8]: 4.34 h; Cmax [9]: 2280 ng/mL; Tmax [10]: 2 h; Kp [11]: 0.105; bioavailability [12]: 43.4%
8 | O=C(CNc1ccccc1F)N1CCCN(Cc2nc3ccccc3[nH]2)CC1 | 22.3% | 
9 | Cc1cccc(NCC(=O)N2CCCN(Cc3nc4ccccc4[nH]3)CC2)c1 | 8.48% | 
10 | O=C(CN1CCCN(Cc2nc3ccccc3[nH]2)CC1)Nc1cccc(Cl)c1 | 41.7% | 
11 | Cc1ccc(NC(=O)CN2CCCN(Cc3nc4ccccc4[nH]3)CC2)cc1C | 56.2% | pIC50 [2]: 5.62
12 | O=C(CN1CCCN(Cc2nc3ccccc3[nH]2)CC1)Nc1cccc(C(F)(F)F)c1 | 60.1% | 
13 | O=C(CNc1ccc(Cl)cc1)N1CCCN(Cc2nc3ccccc3[nH]2)CC1 | 36.9% | 
14 | Cc1cccc(C)c1NCC(=O)N1CCCN(Cc2nc3ccccc3[nH]2)CC1 | 29.5% | 
15 | Cc1ccc(NCC(=O)N2CCCN(Cc3nc4ccccc4[nH]3)CC2)cc1 | 16.4% | 
16 | O=C(CNc1cccc(C(F)(F)F)c1)N1CCCN(Cc2nc3ccccc3[nH]2)CC1 | 27.3% | 
17 | COc1cccc(NC(=O)CN2CCCN(Cc3nc4ccccc4[nH]3)CC2)c1 | 46.1% | 
18 | O=C(CNc1ccc(C(F)(F)F)cc1)N1CCCN(Cc2nc3ccccc3[nH]2)CC1 | 28.2% | 
19 | Cc1cccc(NC(=O)CN2CCCN(Cc3nc4ccccc4[nH]3)CC2)c1 | 54.8% | 
20 | O=C(CNc1cccc(F)c1)N1CCCN(Cc2nc3ccccc3[nH]2)CC1 | 7.52% | 

Row | Structure (SMILES) | inhibition [1] | also measured
21 | O=C(CN1CCCN(Cc2nc3ccccc3[nH]2)CC1)Nc1ccccc1Cl | 56.8% | pIC50 [2]: 5.83
22 | Cc1ccc(NCC(=O)N2CCCN(Cc3nc4ccccc4[nH]3)CC2)c(C)c1 | 21.1% | 
23 | CCc1cccc(CC)c1NCC(=O)N1CCCN(Cc2nc3ccccc3[nH]2)CC1 | 62.4% | pIC50 [2]: 5.40
24 | COCC(=O)O[C@]1(CCN(C)CCCc2nc3ccccc3[nH]2)CCc2cc(F)ccc2[C@@H]1C(C)C [MIBEFRADIL] |  | pIC50 [4]: 5.87
25 | COc1cccc(NCC(=O)N2CCCN(Cc3nc4ccccc4[nH]3)CC2)c1 | 1.54% | 
26 | Cc1cccc(C)c1NC(=O)CN1CCCN(Cc2nc3ccccc3[nH]2)CC1 | 39.8% | 
27 | Cc1ccc(NCC(=O)N2CCCN(Cc3nc4ccccc4[nH]3)CC2)cc1C | 16.5% | 
28 | O=C(CN1CCCN(Cc2nc3ccccc3[nH]2)CC1)Nc1ccc(Cl)cc1 | 51.3% | 
29 | O=C(CNc1cccc(Cl)c1)N1CCCN(Cc2nc3ccccc3[nH]2)CC1 | 40.9% | 
30 | O=C(CN1CCCN(Cc2nc3ccccc3[nH]2)CC1)Nc1ccc(F)cc1 | 46.6% | 
31 | COc1ccc(NCC(=O)N2CCCN(Cc3nc4ccccc4[nH]3)CC2)cc1 | 0.92% | 
32 | O=C(CNc1ccccc1C(F)(F)F)N1CCCN(Cc2nc3ccccc3[nH]2)CC1 | 66% | pIC50 [2]: 5.50; pIC50 [3]: 5.88
33 | CCc1cccc(CC)c1NC(=O)CN1CCCN(Cc2nc3ccccc3[nH]2)CC1 | 57.4% | pIC50 [2]: 5.68
34 | O=C(CN1CCCN(Cc2nc3ccccc3[nH]2)CC1)Nc1cccc(F)c1 | 46.4% | 
35 | O=C(CNc1ccc(F)cc1)N1CCCN(Cc2nc3ccccc3[nH]2)CC1 | 12.8% | 
36 | COc1ccc(NC(=O)CN2CCCN(Cc3nc4ccccc4[nH]3)CC2)cc1 | 32.4% | 
37 | Cc1ccccc1NC(=O)CN1CCCN(Cc2nc3ccccc3[nH]2)CC1 | 51.8% | 
38 | O=C(CN1CCCN(Cc2nc3ccccc3[nH]2)CC1)Nc1ccccc1C(F)(F)F | 41.7% | 
39 | COc1ccccc1NCC(=O)N1CCCN(Cc2nc3ccccc3[nH]2)CC1 | 8.29% | 
